Rows were chosen to be rich in hits. Some 1.4% of all compounds tested hit in one or more screens of this group.
Calpain2 inh: inhibitors of pig calpain II; purified calpain II, fluorogenic peptide substrate, 30 min; inhibition, % at 16 µM; actives 0.37% (n = 220,000);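 active = inhibition above about 50%, limit read from the data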
Furin inh: human furin inhibition | P09958 | purified furin, fluorogenic substrate cleavage | inhibition, % at 20 µM or 30 µM | actives 0.061% (n = 220,000) | AID 463115; in the data active = inhibition above about 25%
Target sequence (P09958 108-714 limits assumed): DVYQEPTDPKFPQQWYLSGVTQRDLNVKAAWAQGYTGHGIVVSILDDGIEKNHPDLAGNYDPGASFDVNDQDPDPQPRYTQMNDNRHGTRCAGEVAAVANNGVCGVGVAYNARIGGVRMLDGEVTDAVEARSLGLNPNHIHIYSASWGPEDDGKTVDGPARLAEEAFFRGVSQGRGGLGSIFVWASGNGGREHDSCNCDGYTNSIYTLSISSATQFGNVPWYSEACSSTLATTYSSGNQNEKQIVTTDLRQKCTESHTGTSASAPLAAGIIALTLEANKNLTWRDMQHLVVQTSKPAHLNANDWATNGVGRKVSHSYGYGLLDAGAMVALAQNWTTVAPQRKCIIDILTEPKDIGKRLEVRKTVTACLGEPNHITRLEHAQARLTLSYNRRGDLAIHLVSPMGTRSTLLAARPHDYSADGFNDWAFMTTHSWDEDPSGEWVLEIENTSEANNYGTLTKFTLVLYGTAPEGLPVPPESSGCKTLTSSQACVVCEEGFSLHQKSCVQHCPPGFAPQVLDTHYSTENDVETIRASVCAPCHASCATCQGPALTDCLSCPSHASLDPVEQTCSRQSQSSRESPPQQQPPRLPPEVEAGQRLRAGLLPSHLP
FXIa inh: blocks human coagulation factor XIa protease activity; P03951; purified FXIa, Boc-Glu-Ala-Arg-AMC fluorogenic substrate; inhibition, % at 5 µM; actives 0.14% (n = 220,000); AID 798;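 active = inhibition of at least 40%; inactive = inhibition below 40%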;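 note: fluorescence of freed AMC excited at 355 nm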
Thrombin inh: thrombin (human) inhibition; P00734; inhibition, % at 5 µM; alpha-thrombin, Boc-VPR-AMC fluorogenic substrate cleavage; actives 0.26% (n = 220,000);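 active = inhibition at or above 40%; inactive = inhibition below 40%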
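System – human alpha-thrombin · Medium – pH 7.5 Tris (50 mM) with NaCl 150 mM, Tween 20 0.05% · Compound – single-point dosing at 5 µM, 0.2% DMSO · Incubation – enzyme reaction carried out at room temperature · Technique – fluorescence of released AMC, ex 355 nm, em 460 nm · Read-out basis – % inhibition of thrombin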
hK5 inh: kallikrein 5 (human) inhibition; recombinant hK5, fluorogenic AMC substrate cleavage; AID 873; actives 0.59% (n = 210,000); inhibition, % at 5 µM; Q9Y337;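 active = inhibition of 40% or more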
FXIIa inh 1536: factor XIIa (human) inhibition; P00748; purified FXIIa, Boc-QGR-AMC fluorogenic substrate, 2 h; inhibition, % at 5 µM; actives 0.3% (n = 220,000); in the data active = inhibition above about 40%
Numbers stand for hits.

Cc1cc(C(=O)CSc2nnc(N)s2)c(C)n1Cc1cccs1 was read as Calpain2 inh inactive, Furin inh inactive, FXIa inh inactive, Thrombin inh inactive, hK5 inh inactive and FXIIa inh 1536 inactive.
Screening Cc1nnsc1-c1c(C(=O)Oc2ccccc2)c(C)nn1-c1ccccc1 returned Calpain2 inh inactive, Furin inh inactive, FXIa inh inactive, Thrombin inh inactive, hK5 inh inactive and FXIIa inh 1536 inactive.
O=C(Nc1ccc(F)cc1)C(=O)C1C(=O)Nc2ccccc21 (centres undefined) was read as Calpain2 inh inactive, Furin inh inactive, FXIa inh inactive, Thrombin inh inactive, hK5 inh inactive and FXIIa inh 1536 inactive.
For CCOc1cccc(CNc2ccc(O)cc2)c1OCc1ccccc1Cl the results were Calpain2 inh inactive, Furin inh inactive, FXIa inh inactive, Thrombin inh inactive, hK5 inh inactive and FXIIa inh 1536 inactive.
Screening Cc1cc(NC(=O)CSc2ccc3c(c2)OCCO3)no1 returned Calpain2 inh inactive, Furin inh inactive, FXIa inh inactive, Thrombin inh inactive, hK5 inh inactive and FXIIa inh 1536 inactive.
O=C1C=C(Nc2ccccc2)C(=O)c2ccccc21 was read as Calpain2 inh 57, Furin inh inactive, FXIa inh inactive, Thrombin inh inactive, hK5 inh inactive and FXIIa inh 1536 inactive.
`Cc1noc(C)c1COc1ccc(C(=O)OCC(=O)NC2CCCCC2C)cc1` (centres undefined) gave Calpain2 inh inactive, Furin inh inactive, FXIa inh inactive, Thrombin inh inactive, hK5 inh 43 and FXIIa inh 1536 inactive.
`COc1ccc(CNC(=O)CCCn2nc([N+](=O)[O-])cc2C)cc1` gave Calpain2 inh 60, Furin inh inactive, FXIa inh inactive, Thrombin inh inactive, hK5 inh inactive and FXIIa inh 1536 inactive.
Screening Cc1cc(Cl)c(S(=O)(=O)NCc2ccccc2)cc1OCC(N)=O returned Calpain2 inh inactive, Furin inh inactive, FXIa inh inactive, Thrombin inh inactive, hK5 inh inactive and FXIIa inh 1536 inactive.
Screening COc1ccc(/C=C/C(=O)N2CCN(S(=O)(=O)c3ccccc3)CC2)cc1OC returned Calpain2 inh inactive, Furin inh inactive, FXIa inh inactive, Thrombin inh inactive, hK5 inh 48 and FXIIa inh 1536 inactive.
Screening Cc1ccc(S(=O)(=O)N2CCN(Cc3cc(C(C)C)ccc3O)CC2)cc1 returned Calpain2 inh inactive, Furin inh inactive, FXIa inh inactive, Thrombin inh inactive, hK5 inh inactive and FXIIa inh 1536 43.
Screening C/C(=N\NC(=O)CCc1ccc(S(=O)(=O)N2CCOCC2)cc1)c1ccccc1Cl returned Calpain2 inh inactive, Furin inh inactive, FXIa inh inactive, Thrombin inh inactive, hK5 inh inactive and FXIIa inh 1536 inactive.
`Cc1cccc(N2CCN(Cc3nc(-c4ccc(F)cc4F)oc3C)CC2)n1` gave Calpain2 inh inactive, Furin inh inactive, FXIa inh inactive, Thrombin inh inactive and FXIIa inh 1536 inactive.
N=c1oc2ccccc2cc1-c1nc(-c2ccc(Cl)cc2)cs1 was read as Calpain2 inh inactive, Furin inh inactive, FXIa inh inactive, Thrombin inh inactive, hK5 inh 47 and FXIIa inh 1536 inactive.
For O=C(COC(=O)c1cc(-c2ccco2)nc2ccccc12)NCc1ccccc1 the results were Calpain2 inh inactive, Furin inh inactive, FXIa inh inactive, Thrombin inh inactive, hK5 inh inactive and FXIIa inh 1536 inactive.
For CCN1CCN(c2nc(C)c3c(n2)CC(C)CC3=O)CC1 (centres undefined) the results were Calpain2 inh inactive, Furin inh inactive, FXIa inh inactive, Thrombin inh inactive, hK5 inh inactive and FXIIa inh 1536 inactive.
For Cn1c(=O)n(CCc2ccccc2)c(=O)c2c1nc1n2CCCN1CCc1ccccc1 the results were Calpain2 inh 69, Furin inh inactive, FXIa inh inactive, Thrombin inh inactive, hK5 inh inactive and FXIIa inh 1536 inactive.
Cn1c(Sc2ccc(C(F)(F)F)cc2[N+](=O)[O-])nnc1-c1ccccc1 was read as Calpain2 inh inactive, Furin inh inactive, FXIa inh inactive, Thrombin inh inactive, hK5 inh 51 and FXIIa inh 1536 inactive.
COc1ccc(C(=O)O)cc1S(N)(=O)=O was read as Calpain2 inh inactive, Furin inh inactive, FXIa inh inactive, Thrombin inh inactive, hK5 inh inactive and FXIIa inh 1536 inactive.
`CCOc1ncccc1C(=O)OCc1ccc(C#N)cc1` gave Calpain2 inh inactive, Furin inh inactive, FXIa inh inactive, Thrombin inh inactive, hK5 inh inactive and FXIIa inh 1536 inactive.
